core dimer inh = HCV core protein dimerization inhibition; TR-FRET GST/Flag-core106 dimerization, 1536-well; inhibition, % at 5 µM; 300,000 tested, 0.33% active; AID 1899;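 active means inhibition above the mean of all tested compounds plus 3 SD, set per screening campaign, cut at about 45% in these data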
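System: GST/Flag-tagged HCV core106 proteins. Incubation: compound-protein-antibody incubation 4 h at 22.5 °C. Technique: HTRF with 340 nm excitation, 617/671 nm emission. Medium: KF-containing HEPES buffer, pH 7.45, DTT, CHAPS, BSA. Read-out: inhibition (%) from 671 over 617 nm ratio. Also added: Eu(K)-anti-GST 90 ng/mL plus XL665-anti-Flag 1 µg/mL.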
HCV NS3 hel inh = inhibitors of Hepatitis C virus NS3 helicase | 290,000 tested, 0.56% active | NS3 helicase DNA unwinding, Cy5 molecular beacon fluorescence | inhibition, % at 10.9 µM;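 active means inhibition above the mean of all tested compounds plus 3 SD, set per campaign, cut at about 35% in these data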;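 further: 0% = DMSO wells and 100% = thioflavine S control wells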
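Compound dosing – single dose, 10.9 µM nominal final, DMSO 0.8% final · System – NS3 helicase fragment of HCV · Buffer or medium – MOPS pH 6.5, MgCl2, DTT, Tween20, BSA · Signal – Cy5 beacon fluorescence read at start and 1 h · Also added – annealed dual-labelled DNA beacon duplex, ATP-started · Schedule – 1 h at 25 °C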
GPR7 antagonist = human neuropeptides B/W receptor 1 antagonism; 290,000 tested, 1.1% active; GPR7-expressing cells, fluorescence antagonist assay; inhibition, % at 4.4 µM; P48145; in the data active means inhibition above about 16%, passing the limit was not always enough;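 further: cells stimulated with the agonist NPW; 0% = agonist with vehicle and 100% = vehicle without agonist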
Target sequence (P48145 whole entry, looked up): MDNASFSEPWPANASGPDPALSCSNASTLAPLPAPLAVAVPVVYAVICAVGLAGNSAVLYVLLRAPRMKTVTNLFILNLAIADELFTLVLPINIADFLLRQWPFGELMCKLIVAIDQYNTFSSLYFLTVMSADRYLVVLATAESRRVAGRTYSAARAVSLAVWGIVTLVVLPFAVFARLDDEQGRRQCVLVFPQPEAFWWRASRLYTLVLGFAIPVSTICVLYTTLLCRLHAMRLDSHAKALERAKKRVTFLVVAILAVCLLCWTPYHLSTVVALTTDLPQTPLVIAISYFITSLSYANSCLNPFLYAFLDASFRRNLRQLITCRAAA
pCIP destab = compounds decreasing mouse p/CIP protein stability; 290,000 tested, 0.01% active; AID 1984; decrease of EGFP signal, % at 10 µM; F442A p/CIP-EGFP cells, EGFP fluorescence, 16 h; Q05BA5;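 active means EGFP signal decrease of at least 30% at 10 µM or well 3 SD below plate mean, unless failing retest; inactive means the rest, including hits failing retest or dose response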
DNA FID counter = displaces DNA intercalator in HCV helicase counter-screen | inhibition, % at 7.9 µM | AID 1845 | DNA fluorescent intercalator displacement, fluorescence | 290,000 tested, 0.17% active; in the data active means inhibition above about 37%;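 further: 0% = vehicle and 100% = reference compound; higher means more ethidium bromide displaced from hairpin DNA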
GPR7 antag cf = human GPR7 antagonism, confirmation assay; inhibition, % at 4.4 µM; 2,400 tested, 52% active; shares compounds with GPR7 antagonist; GPR7-expressing cells, calcium fluorescence antagonist mode; in the data active means inhibition above about 24%;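 further: stimulated with the GPR7 agonist NPW; 0% = agonist plus vehicle and 100% = vehicle alone without agonist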
MCHR1 antagonist = MCHR1 (human) antagonism in GPR7 counter-screen. shares compounds with GPR7 antagonist. MCHR1-expressing cells, fluorescence antagonist assay. inhibition, % at 4.4 µM. 2,400 tested, 62% active; in the data active means inhibition above about 22%;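 further: 0% = vehicle with agonist and 100% = vehicle without agonist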
Active calls of the source: *; . = no result shown. Shown are actives, neighbours in structure and some others; about 1.9% of the full set was active somewhere.

SMILES | core dimer inh | HCV NS3 hel inh | GPR7 antagonist | pCIP destab | DNA FID counter | GPR7 antag cf | MCHR1 antagonist
N#Cc1ccc(NC(=O)Nc2ccc(Cl)cc2)cc1 | -9.7 | 1.8 | 30.4* | 1.1 | 11.1 | 58.0* | 56.9*
CC1(C)CC(NC(=O)c2cc(S(=O)(=O)N3CCCCC3)ccc2Cl)CC(C)(C)N1 | -6.5 | -10.2 | -12.2 | -10.9 | 4.2 | . | .
N=c1c(C(=O)NCCc2ccccc2)cc2c(=O)n3ccccc3nc2n1Cc1ccco1 | 25.2 | 3.7 | 28.0* | -6.9 | -18.8 | 51.8* | 49.5*
Clc1ccc2[nH]c3c(NCC4CCCO4)ncnc3c2c1 (configuration not stated) | 1.6 | -3.6 | 37.8* | -35.3 | 11.1 | 8.0 | 62.1*
C=CCC1(CC=C)CCCN1C(=O)c1cc(COc2cncc(Cl)c2)on1 | 6.5 | -0.6 | 38.2* | -37.1 | -46.4 | 28.3* | 51.6*
COc1ccc(-n2ccnc(SCC(=O)NCc3ccccc3Cl)c2=O)cc1 | -16.8 | 23.2 | 47.9* | -4.2 | -24.8 | 14.1 | 21.3
CCCCCCCN1C(Nc2ccccc2)=NC[C@@H]1Cc1ccccc1 | -4.9 | -84.8 | 49.7* | -5.4 | 14.7 | 48.3* | 48.0*
CCOC(=O)c1nn(-c2ccccc2C)c(=O)c(C#N)c1C | 1.5 | 3.1 | 29.3* | -3.4 | -1.8 | -12.0 | 2.6
N#CC1=C(N)Oc2cc(N)ccc2C1c1ccsc1 (configuration not stated) | -6.5 | 12.4 | -6.6 | -5.7 | -12.7 | . | .
CC(=O)N1CN(C2CC(C)(C)NC(C)(C)C2)Cc2c1sc1c2CCCC1 | 3.4 | -13.1 | 6.8 | -0.1 | 7.5 | . | .
O=C(CSC(=S)N1CCCC1)N1CCN(S(=O)(=O)c2cccc([N+](=O)[O-])c2)CC1 | -0.6 | 0.3 | 5.2 | -2.9 | -24.0 | . | .
NC(=O)COC(=O)c1ccc(Oc2ccccc2)cc1 | -8.9 | -1.4 | -4.0 | -5.9 | -5.3 | . | .
O=C(CSc1ccc(-c2cccs2)nn1)NCCc1ccccc1 | 10.7 | 0.5 | -4.9 | -13.4 | -9.3 | . | .
O=C(CCC(=O)N1CCCCCC1)Nc1ccc([N+](=O)[O-])cc1 | 4.4 | 25.7 | 34.2* | -3.9 | 1.1 | 2.8 | 8.4
CCOc1cc(S(=O)(=O)N2CCCCC2)ccc1Cl | 2.5 | -9.1 | 25.3* | -9.9 | -0.8 | -7.8 | 28.3*
Cc1cnc(CNC(=O)c2ccc3oc(Cc4ccc(Cl)cc4)nc3c2)cn1 | -12.2 | 16.1 | 22.7* | -4.7 | -44.0 | 22.6 | 20.2
Clc1ccc(-c2nc3cnccn3c2Nc2ccc3c(c2)OCO3)cc1 | 0.3 | 33.4 | 0.7 | -3.5 | -7.0 | . | .
Cn1c(=O)c2c(O)c(C=Nc3ccc(F)cc3)c(=O)n(C)c2n(C)c1=O | -1.3 | -2.1 | -9.9 | -4.8 | -2.1 | . | .
CCOc1ccc(S(=O)(=O)N2CCN(Cc3ccccc3)CC2)cc1 | 5.3 | -6.4 | 27.6* | 3.7 | -15.7 | 19.6 | 27.8*
Cc1ccccc1OCC(=O)NNC(=O)c1cc(S(=O)(=O)N2CCOCC2)ccc1N1CCCC1 | -2.4 | . | . | . | . | . | .
COc1ccc([N+](=O)[O-])cc1N(CC(O)CN(CC(C)C)CC(C)C)S(=O)(=O)c1ccccc1 (configuration not stated) | 9.1 | -14.3 | 34.3* | -10.3 | 24.9 | 45.1* | 54.5*
CN(CC(=O)Nc1ccccc1Br)C(=O)CNC(=O)c1ccc(Oc2ccccc2)cc1 | -1.8 | -1.2 | -12.5 | -9.6 | -36.4 | . | .
COC(=O)C(NC(=O)c1ccccc1Cl)(Nc1ncc(S(=O)(=O)c2ccc([N+](=O)[O-])cc2)s1)C(F)(F)F (configuration not stated) | 14.1 | 0.2 | 34.3* | -0.7 | -4.0 | 55.9* | 42.5*
COc1cc(OC)cc(C(=O)N2CCCC(Nc3ccc(F)cc3)C2)c1 (configuration not stated) | -6.9 | 12.3 | 27.8* | -2.9 | -30.3 | -14.6 | -11.3
O=C(NCc1ccc2c(c1)OCO2)C(=O)NCC1OCCN1S(=O)(=O)c1ccc(Br)cc1 (configuration not stated) | 2.8 | 5.8 | 28.7* | -4.8 | -34.7 | 22.0 | 39.9*
Cc1cccc(NC(=O)c2ccc([N+](=O)[O-])s2)c1C | -0.7 | -9.5 | 1.2 | -8.4 | 0.6 | . | .
O=C(Cn1ccc2ccccc2c1=O)NCC1COc2ccccc2O1 (configuration not stated) | 6.4 | 17.2 | 19.5 | 2.0 | -0.9 | . | .

Bioassay records deposited in PubChem BioAssay by several laboratories.
